Calls of active or inactive are those of the source.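 How the source made its calls, unless noted: active means visual image review flags a hit and inhibition of aggregation exceeds 20%; inconclusive means visual hit but inhibition at or below 20%; inactive means no hit on visual image review.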
Legend:
[1] = inhibitors of TNFa-induced NFkB p65 translocation, primary screen, imaging, HUVEC, MLSMR starter and 10KST1 sets (AID 438;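 active means inhibition above 20% together with a positive visual image hit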;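 further: compound added about 3h40 before a 20 min TNFalpha stimulation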;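 on inhibition: signal is the nuclear over cytoplasmic p65 intensity ratio per well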); details: HUVEC TNFa-induced p65 nuclear translocation; cell count: measured here: nuclei count (cytotoxicity indicator), at 2.08 µM; inhibition: at 2 µM, stronger effect = higher value, 0% TNFa-plus-vehicle, 100% no-TNFa wells
[2] = reduction of polyQ htt aggregates in cells – imaging, exon1htt(103Q)mCFP cells, high-content imaging, primary screen (AID 483); details: exon1htt(103Q)mCFP cell line, aggregate imaging, at 2 µM; inhibition of aggregation: stronger effect = higher value; nuclei count: measured here: cell count, toxicity;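 further: compound exposure lasted 3 days before fixation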;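 on nuclei count: percent of the per-plate median nuclei count of sample wells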
[3] = endothelial E-selectin expression blockers – imaging, HUVEC, immunofluorescence, MLSMR starter and 10KST1 sets, primary screen (AID 487;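 active means visually confirmed hit in the image check and inhibition above 20%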;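 on inhibition: signal is fraction of cell area covered by stained E-selectin grains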;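 on nuclei count: 100% = median nuclei count of all wells on the same plate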); details: HUVEC TNFalpha-induced E-selectin immunofluorescence imaging, at 2 µM; inhibition: stronger effect = higher value; nuclei count: measured here: cell number, toxicity
[4] = biological target: Voltage-gated potassium channel subunit beta-2 (Rattus norvegicus) (UniProt P62483); assay: inhibitors of rat Kvbeta2 reductase activity – biochemical, NADPH fluorescence, primary screen (AID 622;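 active means fluorescence slope higher than the sample average by over 3 SD, cut at about -0.22 in these data, passing the limit was not always enough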;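 further: slope of raw intensity against log time taken from 70 to 1610 s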); details: recombinant KvBeta, 4-cyanobenzaldehyde reduction, at 10 µM, stronger effect = higher value
[5] = biological target: Voltage-gated potassium channel subunit beta-2 (Rattus norvegicus) (UniProt P62483); assay: enhancers of rat Kvbeta2 NADPH turnover – biochemical, NADPH fluorescence, primary screen (AID 623;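 active means NADPH fluorescence slope more negative than the mean of all samples by about 3 SD, 99.7% confidence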;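 further: fluorescence intensity change per second fitted from 20 to 320 s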); details: Recombinant KvBeta, NADPH fluorescence decrease slope, 10 min; at 10 µM; stronger effect = lower value
[6] = biological target: Alpha-2C adrenergic receptor (Homo sapiens) (UniProt P18825); assay: compounds altering alpha2C-coupled GIRK flux – cell-based, HEK293 alpha2C/GIRK1/2, thallium flux, primary screen (AID 624;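 active means fluorescence slope after compound addition differing from the mean of all screened samples at 99.7% confidence, in either direction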;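 further: slope of fluorescence ratio to pre-addition baseline per second over 15 to 24 s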); details: thallium flux BTC fluorescence, at 10 µM, actives lie on both sides
[7] = inhibitors of larval lipid processing in zebrafish, primary screen, whole organism, PED6 fluorescence, gall bladder and intestine (AID 686;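 active means a full or partial loss of lipid-probe fluorescence in the fish gall bladder, intestine or both, judged by eye; inactive means no fluorescence loss, or compound toxic to the fish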;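 further: larvae 5 to 7 days old with five fish per well; signal comes from phospholipase A2 cleavage of quenched PED6 carried via bile; overnight exposure to compound and PED6 before scoring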); details: Zebrafish larvae PED6 lipid processing, fluorescence scoring; screened at 20 µM (by protocol)
Procedure, shortened: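 Doses: 20 µM single dose. Test system: live zebrafish larvae aged 5-7 days, whole organism. Quantity: five larvae per well. Measured by: By-eye fluorescence microscopy. Reagent: ingested quenched lipid PED6 at 100 nM. Read-out: visual per-well fluorescence inhibition score. Times: overnight exposure of larvae to compound plus PED6.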

[8] = blockers of RIG-like receptor reporter activation – cell-based, Sendai virus stimulus, luciferase, 10K MLSCN set, TLR/RLR signaling modifier project, primary screen (AID 602276;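 active means inhibition at or above 50% at 10 µM; inactive means inhibition below 50%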;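 further: firefly luciferase from ISG56 promoter only with Renilla not read in this screen; 0% = Sendai virus plus DMSO and 100% = medium plus DMSO without virus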); details: HEK293 RL24 IRF3 luciferase reporter, at 10 µM, stronger effect = higher value
[9] = TLR3 IRF3 reporter activation blockers – cell-based, poly I:C stimulus, luciferase, 10K MLSCN set, primary screen (AID 602277;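 active means inhibition of the reporter signal at or above 50%; inactive means inhibition below 50%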); details: HEK293-TLR3 RL24 IRF3 luciferase reporter, at 10 µM, stronger effect = higher value

Sequence of Voltage-gated potassium channel subunit beta-2 (Rattus norvegicus) (P62483 whole entry, looked up): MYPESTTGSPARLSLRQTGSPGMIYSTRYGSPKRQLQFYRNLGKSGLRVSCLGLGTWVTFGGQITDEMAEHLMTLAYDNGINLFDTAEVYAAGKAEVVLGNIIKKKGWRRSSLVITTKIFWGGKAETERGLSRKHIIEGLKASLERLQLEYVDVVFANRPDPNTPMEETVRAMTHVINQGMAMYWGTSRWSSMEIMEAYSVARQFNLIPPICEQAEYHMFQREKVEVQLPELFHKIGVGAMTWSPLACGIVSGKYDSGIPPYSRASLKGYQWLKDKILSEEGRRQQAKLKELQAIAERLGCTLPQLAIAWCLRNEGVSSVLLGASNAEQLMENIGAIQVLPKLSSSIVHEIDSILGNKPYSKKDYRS
Sequence of Alpha-2C adrenergic receptor (Homo sapiens) (P18825 whole entry, looked up): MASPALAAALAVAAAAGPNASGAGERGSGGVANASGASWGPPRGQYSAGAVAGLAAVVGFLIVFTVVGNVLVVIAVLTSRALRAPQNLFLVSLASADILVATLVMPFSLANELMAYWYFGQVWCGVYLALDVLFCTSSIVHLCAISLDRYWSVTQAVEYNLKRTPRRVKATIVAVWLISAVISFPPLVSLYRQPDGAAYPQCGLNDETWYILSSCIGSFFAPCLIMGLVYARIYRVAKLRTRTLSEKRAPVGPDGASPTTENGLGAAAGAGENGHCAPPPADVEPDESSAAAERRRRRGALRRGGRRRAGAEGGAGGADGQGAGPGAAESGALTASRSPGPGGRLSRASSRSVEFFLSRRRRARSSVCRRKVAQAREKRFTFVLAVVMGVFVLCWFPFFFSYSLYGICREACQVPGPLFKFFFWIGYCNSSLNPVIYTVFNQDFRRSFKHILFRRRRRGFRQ

Structure (SMILES) | cell count [1] | inhibition [1] | inhibition of aggregation [2] | nuclei count [2] [%] | inhibition [3] | nuclei count [3] [%] | fluorescence slope [4] | NADPH fluorescence slope [5] | slope [6] | outcome [7] | inhibition [8] | inhibition [9]
c1ccc(-c2cc(CSc3nc4ccccc4[nH]3)on2)cc1 | 416 | 5.3% (inactive) | -43% (inactive) | 99.4 | -68.7% (inactive) | 116 | -0.376 (inactive) | -8.1e-05 (inactive) | 0.00533 (inactive) | inactive | -0.361% (inactive) | -25% (inactive)
COc1ccc(-c2noc(CCCOc3ccccc3)n2)cc1OC | 429 | 1.5% (inactive) | 21% (inactive) | 93 | -33% (inactive) | 134 | -0.473 (inactive) | -1.6e-05 (inactive) | 0.00512 (inactive) | inactive | -2.22% (inactive) | -9.66% (inactive)
COC(=O)c1sc(S(=O)(=O)N2CCN(c3ccccc3)CC2)c(C(=O)OC)c1C | 394 | 3.6% (inactive) | -23.7% (inactive) | 76.7 | -151% (inactive) | 117 | -0.385 (inactive) | -3.6e-05 (inactive) | 0.00645 (inactive) | inactive | 19.8% (inactive) | 22.7% (inactive)
O=C(c1nn2cccnc2c1Cl)N1CCN(c2ccccc2)CC1 | 344 | 3.6% (inactive) | -7.7% (inactive) | 80.1 | -45.6% (inactive) | 94.5 | -0.424 (inactive) | -2.5e-05 (inactive) | 0.00475 (inactive) | inactive | 11.4% (inactive) | 1.58% (inactive)
CCN1CCN(c2nc3c(c(=O)n(C)c(=O)n3C)n2Cc2cccc3ccccc23)CC1 | 471 | -6% (inactive) | 14.8% (inactive) | 85.1 | 35.5% (inactive) | 80.6 | -0.46 (inactive) | -5.6e-05 (inactive) | 0.00535 (inactive) | inactive | 12.4% (inactive) | 18.7% (inactive)
COc1ccc(OC)c(NC(=O)C23CCC(C)(C(=O)C2)C3(C)C)c1 (configuration not stated) | 512 | -4.8% (inactive) | 4.8% (inactive) | 98.5 | -103% (inactive) | 125 | -0.455 (inactive) | -0.00015 (inactive) | 0.00548 (inactive) | inactive | 12.9% (inactive) | 26.7% (inactive)
O=C(NCc1ccco1)c1cccc(S(=O)(=O)N2CCCCC2)c1 | 323 | -3.6% (inactive) | -3.2% (inactive) | 112 | -87.1% (inactive) | 120 | -0.462 (inactive) | 3.8e-05 (inactive) | 0.00571 (inactive) | inactive | -13.9% (inactive) | -7.47% (inactive)
CN(C)c1ccc(NC(=O)Nc2cccc(Cl)c2)cc1 | 387 | 2.3% (inactive) | 1.1% (inactive) | 106 | -10% (inactive) | 109 | -0.436 (inactive) | -3.6e-05 (inactive) | 0.00643 (inactive) | inactive | -43.6% (inactive) | -104% (inactive)
O=C(CSc1nnc(-c2ccc(Br)cc2)n1C1CCCCC1)N1CCCC1 | 306 | -17.8% (inactive) | 5.3% (inactive) | 101 | 4.3% (inactive) | 81.3 | -0.371 (inactive) | 1.5e-05 (inactive) | 0.00599 (inactive) | inactive | -3.56% (inactive) | -4.51% (inactive)
Cc1ccc(NC(=O)COC(=O)c2ccn(C)n2)cc1 | 521 | -2.1% (inactive) | -15.4% (inactive) | 89.1 | -28.3% (inactive) | 109 | -0.39 (inactive) | 1.1e-05 (inactive) | 0.0046 (inactive) | inactive | 17.1% (inactive) | 22.3% (inactive)
Cc1nc2ccc(C(=O)O)cc2c2c1CC(C)S2 (configuration not stated) | 462 | -3.8% (inactive) | -4% (inactive) | 106 | -20.4% (inactive) | 104 | -0.38 (inactive) | -4.3e-05 (inactive) | 0.00518 (inactive) | inactive | 13.9% (inactive) | 11.7% (inactive)
Cc1ccc2[nH]c3c(c2c1)CN(C(=O)CN1CCN(c2cccc(C)c2C)CC1)CC3 | 392 | 6.2% (inactive) | 22.7% (inactive) | 75.3 | -86.9% (inactive) | 111 | -0.306 (inactive) | -2.6e-05 (inactive) | 0.00467 (inactive) | inactive | 22.6% (inactive) | 24.6% (inactive)
COc1ccc(C)cc1-n1nnnc1SC/C(O)=C(\C#N)c1nc2ccccc2[nH]1 | 614 | 5.1% (inactive) | -491% (inactive) | 42.2 | -42.5% (inactive) | 104 | -0.431 (inactive) | -3.4e-05 (inactive) | 0.00627 (inactive) | active; weak signal in gallbladder only | 15.6% (inactive) | 27% (inactive)
COc1cc(C)c(Br)cc1S(=O)(=O)N1CCOCC1 | 397 | 6.3% (inactive) | 3.4% (inactive) | 106 | -68.9% (inactive) | 126 | -0.461 (inactive) | -4.2e-05 (inactive) | 0.00698 (inactive) | inactive | 11.9% (inactive) | 4.48% (inactive)
COc1ccc(NC(=O)CSc2nc(C)cc(C(F)(F)F)n2)cc1 | 648 | -3.3% (inactive) | 8.8% (inactive) | 95.3 | -1% (inactive) | 92.8 | -0.418 (inactive) | -2.1e-05 (inactive) | 0.00507 (inactive) | inactive | 14.9% (inactive) | 18.5% (inactive)
COc1ccccc1NC(=O)CSc1nnc(Cn2nnc(-c3ccccc3)n2)n1-c1ccccc1 | 644 | -12.5% (inactive) | 5.6% (inactive) | 104 | -50.5% (inactive) | 119 | -0.452 (inactive) | -5.2e-05 (inactive) | 0.00589 (inactive) | inactive | 19.9% (inactive) | 14.5% (inactive)
COc1ccccc1N1CCN(c2cc(N3CCCC3)nc(C)n2)CC1 | 310 | 7.3% (inactive) | 0% (inactive) | 102 | -60.1% (inactive) | 136 | -0.471 (inactive) | -7.2e-05 (inactive) | 0.0045 (inactive) | inactive | 3.33% (inactive) | 1.07% (inactive)
Cc1ccc(C)c(CSc2nnc(CCN)o2)c1 | 431 | -14.5% (inactive) | 2.5% (inactive) | 65.3 | -41.1% (inactive) | 103 | -0.462 (inactive) | -9.3e-06 (inactive) | 0.00535 (inactive) | inactive | 6.22% (inactive) | 10.2% (inactive)
Cn1c(CSc2nc3ccccc3s2)nnc1SCC(=O)NCCN1CCOCC1 | 487 | 4.5% (inactive) | -3.4% (inactive) | 94.1 | -23% (inactive) | 125 | -0.409 (inactive) | -8.1e-06 (inactive) | 0.00477 (inactive) | inactive | -5.77% (inactive) | 13.9% (inactive)
O=C(CSc1nc2cc(S(=O)(=O)N3CCOCC3)ccc2o1)NC1CCCc2ccccc21 (configuration not stated) | 571 | -16.3% (inactive) | -7.6% (inactive) | 89.9 | 36.5% (inactive) | 86.1 | -0.363 (inactive) | -8.5e-05 (inactive) | 0.00378 (inactive) | inactive | 11.5% (inactive) | 99.3% (active)
CCn1c(SCC(N)=O)nnc1-c1ccc(S(=O)(=O)N2CCN(C)CC2)cc1 | 736 | -10.2% (inactive) | -23.3% (inactive) | 118 | -11.3% (inactive) | 129 | -0.396 (inactive) | -1.7e-05 (inactive) | 0.00446 (inactive) | inactive | -10.4% (inactive) | -10.4% (inactive)

— PubChem BioAssay
